Laboratory results published in ChEMBL document CHEMBL4689842, “EUbOPEN Chemogenomics Library wave 1” (2021).

System: U2OS
Assay: Multiplex assay against U2OS
Assay type: toxicity, cell-based
Details: human
Procedure, shortened: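 Imaging took place on a CQ1 microscope at 37°C and 5% CO2 once compound had been added to live cells stained at seeding with Hoechst33342, BioTracker Green Microtubule Cytoskeleton Dye, MitoTracker Red and Annexin V Alexa Fluor 680. CellPathfinder machine-learning gating classed cells as Hoechst high-intensity objects or normal cells, classed normal cells as having healthy, pyknosed or fragmented nuclei, and classed pyknosed cells as mitotic or apoptotic. Tubulin, mitochondrial-mass and membrane-permeability phenotypes are per cents of the healthy-nucleus cells.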

[1] = 12 h, 1 µM, compound concentration 1 uM, replicate 1
[2] = 12 h, 1 µM, compound concentration 1 uM, replicate 2
[3] = 12 h, 10 µM, compound concentration 10 uM, replicate 1
[4] = 12 h, 10 µM, compound concentration 10 uM, replicate 2
[5] = 24 h, 1 µM, compound concentration 1 uM, replicate 1
[6] = 24 h, 1 µM, compound concentration 1 uM, replicate 2
[7] = 24 h, 10 µM, compound concentration 10 uM, replicate 1
[8] = 24 h, 10 µM, compound concentration 10 uM, replicate 2

Compound: CC(C)CC(=O)Nc1[nH]nc2c1CN(C(=O)C1CCN(C)CC1)C2(C)C [PHA-793887]
- Population Apoptotic (%) [1]: 25%
- Population Fragmented Nuclei (%) [1]: 3%
- Population Healthy Nuclei (%) [1]: 92%
- Population Hoechst High Intensity Objects (%) [1]: 1%
- Population Membrane Permeable-Phenotype (%) [1]: 8%
- Population Mitochondria Different-Phenotype (%) [1]: 30%
- Population Mitotic Cells (%) [1]: 75%
- Population Normal (%) [1]: 98%
- Population Tubulin-Different-Phenotype (%) [1]: 30%
- Total Cell Count [1]: 161
- Population Apoptotic (%) [2]: 20%
- Population Fragmented Nuclei (%) [2]: 8%
- Population Healthy Nuclei (%) [2]: 87%
- Population Hoechst High Intensity Objects (%) [2]: 11%
- Population Membrane Permeable-Phenotype (%) [2]: 9%
- Population Mitochondria Different-Phenotype (%) [2]: 39%
- Population Mitotic Cells (%) [2]: 80%
- Population Normal (%) [2]: 88%
- Population Pyknosed Nuclei (%) [2]: 4%
- Population Tubulin-Different-Phenotype (%) [2]: 35%
- Total Cell Count [2]: 87
- Population Apoptotic (%) [3]: 72%
- Population Fragmented Nuclei (%) [3]: 17%
- Population Healthy Nuclei (%) [3]: 68%
- Population Hoechst High Intensity Objects (%) [3]: 3%
- Population Membrane Permeable-Phenotype (%) [3]: 12%
- Population Mitochondria Different-Phenotype (%) [3]: 29%
- Population Mitotic Cells (%) [3]: 28%
- Population Normal (%) [3]: 96%
- Population Pyknosed Nuclei (%) [3]: 13%
- Population Tubulin-Different-Phenotype (%) [3]: 32%
- Total Cell Count [3]: 188
- Population Apoptotic (%) [4]: 50%
- Population Fragmented Nuclei (%) [4]: 11%
- Population Healthy Nuclei (%) [4]: 78%
- Population Hoechst High Intensity Objects (%) [4]: 14%
- Population Membrane Permeable-Phenotype (%) [4]: 21%
- Population Mitochondria Different-Phenotype (%) [4]: 34%
- Population Mitotic Cells (%) [4]: 50%
- Population Normal (%) [4]: 85%
- Population Pyknosed Nuclei (%) [4]: 10%
- Population Tubulin-Different-Phenotype (%) [4]: 26%
- Total Cell Count [4]: 136
- Population Apoptotic (%) [5]: 22%
- Population Fragmented Nuclei (%) [5]: 5%
- Population Healthy Nuclei (%) [5]: 91%
- Population Hoechst High Intensity Objects (%) [5]: 1%
- Population Membrane Permeable-Phenotype (%) [5]: 3%
- Population Mitochondria Different-Phenotype (%) [5]: 24%
- Population Mitotic Cells (%) [5]: 77%
- Population Normal (%) [5]: 98%
- Population Pyknosed Nuclei (%) [5]: 3%
- Population Tubulin-Different-Phenotype (%) [5]: 29%
- Total Cell Count [5]: 148
- Population Apoptotic (%) [6]: 50%
- Population Fragmented Nuclei (%) [6]: 9%
- Population Healthy Nuclei (%) [6]: 85%
- Population Hoechst High Intensity Objects (%) [6]: 2%
- Population Membrane Permeable-Phenotype (%) [6]: 9%
- Population Mitochondria Different-Phenotype (%) [6]: 43%
- Population Mitotic Cells (%) [6]: 50%
- Population Normal (%) [6]: 97%
- Population Pyknosed Nuclei (%) [6]: 4%
- Population Tubulin-Different-Phenotype (%) [6]: 34%
- Total Cell Count [6]: 82
- Population Apoptotic (%) [7]: 72%
- Population Fragmented Nuclei (%) [7]: 9%
- Population Healthy Nuclei (%) [7]: 73%
- Population Hoechst High Intensity Objects (%) [7]: 4%
- Population Membrane Permeable-Phenotype (%) [7]: 24%
- Population Mitochondria Different-Phenotype (%) [7]: 45%
- Population Mitotic Cells (%) [7]: 27%
- Population Normal (%) [7]: 95%
- Population Pyknosed Nuclei (%) [7]: 17%
- Population Tubulin-Different-Phenotype (%) [7]: 33%
- Total Cell Count [7]: 287
- Population Apoptotic (%) [8]: 55%
- Population Fragmented Nuclei (%) [8]: 19%
- Population Healthy Nuclei (%) [8]: 69%
- Population Hoechst High Intensity Objects (%) [8]: 16%
- Population Membrane Permeable-Phenotype (%) [8]: 21%
- Population Mitochondria Different-Phenotype (%) [8]: 36%
- Population Mitotic Cells (%) [8]: 44%
- Population Normal (%) [8]: 83%
- Population Pyknosed Nuclei (%) [8]: 10%
- Population Tubulin-Different-Phenotype (%) [8]: 29%
- Total Cell Count [8]: 172
